Results on six molecules are retold here after ChEMBL document CHEMBL3244073, “1,2,4-Triazole amino nucleosides. 1-beta-D-3'-Amino-3'-deoxyribofuranosyl-1,2,4-triazole-3-carboxamide and related nucleosides” (1977).

The test system of one assay is P388. The assay is described as follows: Cytotoxicity against mouse P388 cells after 72 hrs by hemocytometer-based cell counting method. It counts as functional. As to conditions: P388, 72 h, read-out: LD50 (the source's name). In short, it runs like this: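 P-388 mouse lymphoid leukemia cells grown in tissue culture with the nucleoside present; cytotoxicity expressed as the LD50 concentration in µg/mL.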

A further assay relates to Human alphaherpesvirus 1. Briefly: Antiviral activity against Herpes simplex virus 1 HF assessed as inhibition of virus-induced cytopathogenicity. The format is functional, organism-based. The method in brief: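 Cytopathogenic effect of HSV-1 strain HF was scored in infected cell cultures exposed to the nucleoside. The procedure was a modified Ehrlich method, as run in earlier work.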

Calls of active or inactive are those of the source. The calls are words filed in the database; no cut-off is given here.

Take `N/C(=N/O)c1ncn([C@@H]2O[C@H](CO)[C@@H](N)[C@H]2O)n1`: the CC50 with P388 is more than 100 µg/mL. Also, the result in the assay with Human alphaherpesvirus 1 was inactive.
On the same counts, the results for `NC(=O)c1ncn([C@@H]2O[C@H](CO)[C@@H](N)[C@H]2O)n1` are more than 100 µg/mL and “inactive”.
As for `N[C@H]1[C@@H](O)[C@H](n2cnc(C(=O)NO)n2)O[C@@H]1CO`, the CC50 in the assay on P388 was more than 100 µg/mL. Moreover, in the assay with Human alphaherpesvirus 1, the result was inactive.
Regarding `NNC(=O)c1ncn([C@@H]2O[C@H](CO)[C@@H](N)[C@H]2O)n1`, the CC50 in the assay on P388 is more than 100 µg/mL. The result in the assay on Human alphaherpesvirus 1 was inactive.
For the molecule `NC(=O)c1ncnn1[C@@H]1O[C@H](CO)[C@@H](N)[C@H]1O`, the CC50 in the assay with P388 is more than 100 µg/mL. The result with Human alphaherpesvirus 1 was inactive.
Turning to `N/N=C(/N)c1ncn([C@@H]2O[C@H](CO)[C@@H](N)[C@H]2O)n1`, the CC50 in the assay with P388 is more than 100 µg/mL. The result in the assay with Human alphaherpesvirus 1 was inactive.
